According to ChEMBL document CHEMBL4364267, “Hydrogen sulfide donating ent-kaurane and spirolactone-type 6,7-seco-ent-kaurane derivatives: Design, synthesis and antiproliferative properties” (Eur J Med Chem, 2019):
The source made the active and inactive calls. The calls are words filed in the database; no cut-off is given here.

Columns and labels:
L02 = test: Cytotoxicity against human L02 cells assessed as reduction in cell viability after 72 hrs by MTT assay; type: cell-based; details: L02, 72 h
In short: (§1)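 MTT assay over 72 h, compounds at 64, 16, 4, 1, 0.25, 0.0625 and 0.015625 μM. MTT solution (5 mg/mL) and DMSO added afterwards, 10 min at room temperature, absorbance read at 490 nm. IC50 calculated as the mean ± SD of three independent experiments.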

Bel-7402 = test: Antiproliferative activity against human Bel7402 cells assessed as reduction in cell viability after 72 hrs by MTT assay; type: functional, cell-based; details: Bel-7402, 72 h; in short: as §1
PBMC = test: Cytotoxicity against human PBMC assessed as reduction in cell viability after 72 hrs by MTT assay; type: cell-based; in short: as §1
K562 = test: Antiproliferative activity against human K562 cells assessed as reduction in cell viability after 72 hrs by MTT assay; type: functional, cell-based; details: K562, 72 h; in short: as §1
[1] = Induction of H2S generation in PBS containing Na2S and MB+ cocktail in presence of TCEP/L-cysteine measured at 15 to 20 mins after 20 mins compound incubation by methylene blue dye based UV-Vis spectrophotometric method; type: functional
In short: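 Na2S standards (5–150 μM) in sodium phosphate buffer reacted 20 min at room temperature with methylene blue cocktail (FeCl3/HCl, N,N-dimethyl-1,4-phenylenediamine/HCl, Zn(OAc)2) to build a 670 nm calibration curve. Compounds from 40 mM THF stock added to phosphate buffer with 1 mM TCEP or L-cysteine. Aliquots taken into the cocktail at set times, incubated 20 min, read at 670 nm. Mean of three experiments.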

A549 = test: Antiproliferative activity against human A549 cells assessed as reduction in cell viability after 72 hrs by MTT assay; type: functional, cell-based; details: A549, 72 h; in short: as §1
SGC-7901 = test: Antiproliferative activity against human SGC7901 cells assessed as reduction in cell viability after 72 hrs by MTT assay; type: functional, cell-based; details: SGC-7901, 72 h; in short: as §1

Compound	IC50 (L02) [µM]	IC50 (Bel-7402) [µM]	IC50 (PBMC) [µM]	IC50 (K562) [µM]	Activity [1]	IC50 (A549) [µM]	IC50 (SGC-7901) [µM]
C=C1C(=O)[C@@]23C(=O)OC[C@]4(C(=O)CCC(C)(C)[C@H]4C=O)[C@@H]2CC[C@@H]1[C@H]3OC(=O)CCC(=O)Oc1ccc(-c2cc(=S)ss2)cc1	18.2	1.38	16.6	1.82	Active	5.54	4.24
C=C1C(=O)[C@@]23C(=O)OC[C@]4(C(=O)CCC(C)(C)[C@H]4C=O)[C@@H]2CC[C@@H]1[C@H]3O	29.7	4.67	> 50	3.26		5.31	19.5
C=C1C(=O)[C@]23[C@H](OC(=O)CCCCC4CCSS4)[C@H]1CC[C@H]2[C@@]12CO[C@]3(O)[C@@H](O)[C@@H]1C(C)(C)CC[C@@H]2OC(C)=O (stereo partly drawn)	41.1	2.25	28.8	2.84	Active	8.65	6.02
O=C(O)CCCCC1CCSS1 (stereo not drawn) [LIPOIC ACID, ALPHA]	> 50	> 50	> 50	> 50		> 50	> 50
C=C1C(=O)[C@@]23C(=O)OC[C@]4(C(=O)CCC(C)(C)[C@H]4C=O)[C@@H]2CC[C@@H]1[C@H]3OC(=O)c1ccccc1C(=O)Oc1ccc(-c2cc(=S)ss2)cc1	26.2	3.26	31.4	4.25	Active	7.45	5.93
C=C1C(=O)[C@]23[C@H](OC(=O)CCCC(=O)Oc4ccc(-c5cc(=S)ss5)cc4)[C@H]1CC[C@H]2[C@@]12CO[C@]3(O)[C@@H](O)[C@@H]1C(C)(C)CCC2=O	21	3.04	17.2	3.84		4.38	6.59
Oc1ccc(-c2cc(=S)ss2)cc1	> 50	> 50	> 50	> 50		> 50	> 50
C=C1C(=O)[C@]23[C@H](O)[C@H]1CC[C@H]2[C@@]12CO[C@]3(O)[C@@H](O)[C@@H]1C(C)(C)CCC2=O	23.4	3.88	> 50	4.02		9.86	16.5
C=C1C(=O)[C@]23[C@H](OC(=O)CCCC(=O)Oc4ccc(-c5cc(=S)ss5)cc4)[C@H]1CC[C@H]2[C@@]12CO[C@]3(O)[C@@H](O)[C@@H]1C(C)(C)CC[C@@H]2OC(C)=O	14.7	1.94	> 50	2.02		9.76	5.36
C=C1C(=O)[C@@]23C(=O)OC[C@]4([C@@H](OC(C)=O)CCC(C)(C)[C@H]4C=O)[C@@H]2CC[C@@H]1[C@H]3OC(=O)CCCC(=O)Oc1ccc(-c2cc(=S)ss2)cc1	> 50	4.59	30.7	3.27	Active	14.8	7.66
C=C1C(=O)[C@]23[C@H](OC(=O)c4ccccc4C(=O)Oc4ccc(-c5cc(=S)ss5)cc4)[C@H]1CC[C@H]2[C@@]12CO[C@]3(O)[C@@H](O)[C@@H]1C(C)(C)CCC2=O	42.6	5.34	> 50	4.8	Active	7.69	14.9
C=C1C(=O)[C@@]23C(=O)OC[C@]4([C@@H](OC(C)=O)CCC(C)(C)[C@H]4C=O)[C@@H]2CC[C@@H]1[C@H]3OC(=O)CCCCC1CCSS1 (stereo partly drawn)	36.5	4.58	> 50	6.75	Active	19.9	10
C=C1C(=O)[C@]23[C@H](O)[C@H]1CC[C@H]2[C@@]12CO[C@]3(O)[C@@H](O)[C@@H]1C(C)(C)CC[C@@H]2O [ORIDONIN]	18.7	8.31	> 50			17.8	7.87
C=C1C(=O)[C@]23[C@H](OC(=O)CCC(=O)Oc4ccc(-c5cc(=S)ss5)cc4)[C@H]1CC[C@H]2[C@@]12CO[C@]3(O)[C@@H](O)[C@@H]1C(C)(C)CC[C@@H]2OC(C)=O	23.2	2.87	44.1	2.54		6.34	5.49
C=C1C(=O)[C@]23[C@H](OC(=O)CCC(=O)Oc4ccc(-c5cc(=S)ss5)cc4)[C@H]1CC[C@H]2[C@@]12CO[C@]3(O)[C@@H](O)[C@@H]1C(C)(C)CCC2=O	> 50	3.52	29.6	3.66		9.78	12.5
O=c1[nH]cc(F)c(=O)[nH]1 [FLUOROURACIL]	> 50	17.6	> 50	4.02			6.38
C=C1C(=O)[C@]23[C@H](OC(=O)c4ccccc4C(=O)Oc4ccc(-c5cc(=S)ss5)cc4)[C@H]1CC[C@H]2[C@@]12CO[C@]3(O)[C@@H](O)[C@@H]1C(C)(C)CC[C@@H]2OC(C)=O	> 50	7.68	39.5	11.4	Active	16.7	12.4
C=C1C(=O)[C@@]23C(=O)OC[C@]4([C@@H](OC(C)=O)CCC(C)(C)[C@H]4C=O)[C@@H]2CC[C@@H]1[C@H]3OC(=O)CCC(=O)Oc1ccc(-c2cc(=S)ss2)cc1	> 50	9.73	25.9	15.3	Active	27.5	17.9
C=C1C(=O)[C@@]23C(=O)OC[C@]4([C@@H](OC(C)=O)CCC(C)(C)[C@H]4C=O)[C@@H]2CC[C@@H]1[C@H]3O	> 50	> 50	> 50	8.96		27.4	49.8
C=C1C(=O)[C@@]23C(=O)OC[C@]4(C(=O)CCC(C)(C)[C@H]4C=O)[C@@H]2CC[C@@H]1[C@H]3OC(=O)CCCCC1CCSS1 (stereo partly drawn)	19.9	2.56	> 50	2.59	Active	7.92	6.43
C=C1C(=O)[C@]23[C@H](O)[C@H]1CC[C@H]2[C@@]12CO[C@@]3(O)[C@@H](O)[C@@H]1C(C)(C)CC[C@@H]2OC(C)=O	22.4	3.59	> 50	4.92		13.5	6.45
